Assay outcomes from PubChem.
TAAR1 ag: human TAAR1 agonists, primary screen, Fluo-8 calcium fluorescence, CHO RD-HGA16 cells; vehicle wells 0%, saturating PEA agonist 100%; activation, % at 3 µM; actives 0.99% (n = 360,000);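 active means activation above the mean activation of all test compounds in the run plus 3 SD, cut at about 38% in these data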
Target sequence (Q96RJ0 whole entry, looked up): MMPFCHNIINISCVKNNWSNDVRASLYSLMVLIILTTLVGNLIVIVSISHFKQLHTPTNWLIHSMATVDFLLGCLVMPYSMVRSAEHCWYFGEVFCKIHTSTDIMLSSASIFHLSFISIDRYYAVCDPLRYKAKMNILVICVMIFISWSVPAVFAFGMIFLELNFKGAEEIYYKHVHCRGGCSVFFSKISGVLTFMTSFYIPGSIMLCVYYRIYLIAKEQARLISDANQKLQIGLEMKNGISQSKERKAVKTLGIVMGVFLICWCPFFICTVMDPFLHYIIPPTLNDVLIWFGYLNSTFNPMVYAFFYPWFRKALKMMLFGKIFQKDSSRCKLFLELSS
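Benchmarks: low control DMSO, high control PEA (EC100); System: CHO RD-HGA16 cells carrying human TAAR1 plus Gα16; Detection: Fluo-8 fluorescence, 5 s baseline then 140 s kinetic read; Schedule: 17-24 h plating, Fluo-8 75 min 37 °C, 30 min RT; Read-out basis: % activation from peak over basal fluorescence ratio, DMSO-to-PEA scaled.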
OX1R antag-1: antagonists of human orexin 1 receptor (OX1R); Orexin/Hypocretin receptor type 1 (Homo sapiens), O43613; OX1R-expressing cells, FRET antagonist read-out; inhibition, % at 6.6 µM; actives 1.8% (n = 330,000); AID 485270, 2010; in the data active means inhibition mostly above about 38%, no sharp cut-off; inactive means mostly below about 40%;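 further: 0% = agonist challenge alone and 100% = reference antagonist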
CHO parental Ca: ATP-evoked calcium signal inhibitors, parental CHO, primary screen, counter-screen for OX1R antagonist project, cell-based, fluorescence, Fluo-8 calcium dye; parental CHO-K1, ATP-induced calcium, Fluo-8 fluorescence; inhibition, % at 5.6 µM; actives 0.63% (n = 330,000); AID 463079, 2010;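 active means inhibition above that plate's mean sample inhibition plus 3 SD, cut at about 26% in these data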;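 further: 0% = ATP-challenged DMSO wells and 100% = DMSO wells without ATP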
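Test system: untransfected parental CHO cell line; also added: ATP stimulus; dosing: 5.6 µM, single dose; signal: calcium-sensitive Fluo-8 fluorescence; measure: percent inhibition of ATP-evoked calcium rise, normalized to controls; benchmarks: low control ATP plus DMSO, high control DMSO only; replication: one well per compound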
GPR7 antagonist: GPR7 receptor antagonists, primary screen, cell-based, fluorescence, single concentration. Neuropeptides B/W receptor type 1 (Homo sapiens), P48145. GPR7-expressing cells, fluorescence antagonist assay. inhibition, % at 4.4 µM. actives 1.1% (n = 290,000). AID 1861, 2009; in the data active means inhibition above about 16%, passing the limit was not always enough;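 further: cells stimulated with the agonist NPW; 0% = agonist with vehicle and 100% = vehicle without agonist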
Target sequence (P48145 whole entry, looked up): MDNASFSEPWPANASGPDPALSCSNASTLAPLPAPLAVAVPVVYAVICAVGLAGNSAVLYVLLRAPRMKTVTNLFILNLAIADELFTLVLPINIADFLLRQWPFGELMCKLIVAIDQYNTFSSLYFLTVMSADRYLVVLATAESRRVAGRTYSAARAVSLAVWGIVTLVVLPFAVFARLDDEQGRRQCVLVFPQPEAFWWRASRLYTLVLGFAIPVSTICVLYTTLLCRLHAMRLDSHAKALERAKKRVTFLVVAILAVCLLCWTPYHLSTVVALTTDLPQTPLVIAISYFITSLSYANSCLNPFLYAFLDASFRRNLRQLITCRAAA
TAAR1 antag: human TAAR1 antagonists, primary screen, Fluo-8 calcium fluorescence, CHO RD-HGA16 cells | Trace amine-associated receptor 1 (Homo sapiens), Q96RJ0 | antagonist | AID 624466, 2012 | inhibition, % at 3 µM | actives 1.5% (n = 360,000);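 active means inhibition above a per-plate cutoff, the mean inhibition of test compounds on that plate plus 3 SD, cut at about 49% in these data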;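 further: 0% = DMSO plus EC80 beta-PEA response and 100% = DMSO alone without agonist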
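test system = CHO RD-HGA16 cells bearing hTAAR1 | replication = singlicate | controls = DMSO-only wells and EC80 β-PEA-stimulated wells | reagent = EC80 β-phenethylamine stimulus | read-out basis = percent inhibition of PEA-evoked calcium signal, max/basal emission ratio | schedule = seeding 17-24 h prior, 75-min 37 °C, 30-min RT dye loading | signal = kinetic Fluo-8 calcium fluorescence measurement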
OX1R antag-2: OX1R (HCRTR1) antagonists, primary screen, fluorescence, CHO/OX1R cells, Fluo-8 calcium, orexin A | actives 0.43% (n = 330,000) | Fluo-8 calcium fluorescence | inhibition, % at 5 µM;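 active means inhibition above its plate's threshold, mean inhibition of all tested compounds on the plate plus 3 SD, cut at about 37% in these data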;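 further: 0% = orexin A challenge wells and 100% = SB-334867-A antagonist wells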
* = called active by the depositor; . = no result shown. An excerpt weighted towards active compounds, which were near 4.6% of everything screened.

SMILES	TAAR1 ag	OX1R antag-1	CHO parental Ca	GPR7 antagonist	TAAR1 antag	OX1R antag-2
COc1ccccc1-c1noc2c1C(=O)N(Cc1cn(Cc3ccccc3)nn1)CC2	2	.	.	.	2	.
O=C(Nc1nc(-c2ccccc2)c(C(=O)c2ccccc2)s1)c1ccc(S(=O)(=O)N2CCCC2)cc1	11	17	-11	-14	-9	-9
COc1ccc(Cl)cc1N1C(=O)C2CCCN2C1c1ccc(F)c(F)c1 (stereo unspecified)	-2	10	-27	16*	-24	-16
CCN(CC)C(=O)C1=C(C)N(Cc2ccc(F)cc2)C(=O)C(CC(=O)NC(c2ccccc2)c2ccccc2)C1 (stereo unspecified)	4	.	.	.	-18	.
O=C(CSc1ccc(-c2cccs2)nn1)Nc1ccccc1	4	22	1	-10	-19	-7
CCNC(=O)C(=O)NCCc1ccc(Cl)cc1	7	10	-2	-3	12	10
c1ccc(-c2ccccc2C2Cc3nnccc3CN2)cc1 (stereo unspecified)	2	.	.	.	-31	.
O=C(N/N=C/c1cccnc1)c1ccc(NC(=O)c2ccccc2Cl)cc1	12	21	-7	8	50*	-5
Cc1cc(OCC(O)CN(C)C(=O)C(C)Oc2ccccc2)ccc1Cl (stereo unspecified)	2	48*	-14	15	-24	12
CCOC(=O)c1cn(CC)c2cc(Cl)c([N+](=O)[O-])cc2c1=O	0	55*	-2	-11	-4	-10
O=C1NC(=S)N/C1=C\c1cccc([N+](=O)[O-])c1	-2	29	4	3	-21	11
NS(=O)(=O)c1ccc(CNS(=O)(=O)c2ccc3ccccc3c2)cc1	2	28	8	4	24	-1
CCC1CCCCN1S(=O)(=O)c1ccc(NC(=O)c2ccncc2)cc1 (stereo unspecified)	12	27	42*	19	18	20
COc1ccccc1-c1cc(NC=O)c2ncc(-c3ccc(F)cc3)n2c1	52*	.	.	.	51*	.
COc1ccc(N(CC(=O)NCc2ccccc2C)S(=O)(=O)c2ccccc2[N+](=O)[O-])c(OC)c1	5	64*	-17	14	22	14
Cc1ccc(CNCc2cc(Cl)ccc2O)cc1	38*	20	-19	.	8	-5
COc1cccc(-c2cnc3c(NC=O)cc(-c4cccc(NC(C)=O)c4)cn23)c1	9	.	.	.	55*	.
Cc1nc2ccccc2c2c1CC(C(C)(Cl)Br)O2 (stereo unspecified)	6	44	51*	18	-19	16
COc1ccccc1C=NN=C(NN=Cc1ccccc1OC)NN=Cc1ccccc1OC	16	.	.	.	52*	.
CC1CCCN(CCCNC(=O)C2CCC(CNS(=O)(=O)c3cccc4nsnc34)CC2)C1 (stereo unspecified)	.	48*	-7	-6	.	1
Nc1c(Cl)ncnc1N/N=C/c1ccccn1	0	92*	-6	-4	8	1
CN(CC(=O)Nc1ccccc1Br)C(=O)COc1ccc2ccccc2c1	10	41*	-16	.	-14	1
CC(C)C[C@H]1COc2c(Cl)cccc2S(=O)(=O)N1Cc1ccc(F)cc1F	0	.	.	.	31	.
C[C@H](O)[C@@H]1C(=O)N2CCc3c([nH]c4ccccc34)[C@@H]2C[C@@H]1N(C)C(=O)OCc1ccccc1	8	.	.	.	8	.
O=C(COc1ccccc1)NNC(=S)NC(=O)c1ccc(Cl)cc1Cl	.	-2	-12	-3	.	-22
SMILES	TAAR1 ag	OX1R antag-1	CHO parental Ca	GPR7 antagonist	TAAR1 antag	OX1R antag-2
CCc1ccccc1NC(=O)c1cc(-c2cccc(O)c2)on1	7	14	-9	-16	8	-5
COc1ccc(NC(=O)COC(=O)c2c3c(nc4ccccc24)CCCC3)cc1	16	14	-12	13	48	-14
O=C(c1ccc(N2CCCCC2)c([N+](=O)[O-])c1)N1CCN(c2ccccn2)CC1	-2	20	-23	-15	15	-18
Cc1cc(NC(=O)CCC(=O)N(Cc2ccco2)C(C(=O)NC2CCCCC2)c2ccccc2)no1 (stereo unspecified)	5	53*	-21	-4	11	-18
CCn1c2ccccc2c2cc(NC(=O)c3cc(OC)c(OC)c(OC)c3)ccc21	-3	17	-12	10	14	3
Cc1ccc(Cl)cc1N1CCN(C(=O)c2ccc(NS(=O)(=O)c3c(C)noc3C)cc2)CC1	1	41	44*	5	27	26
C(=CCSc1ccccn1)CSc1ccccn1	2	.	.	.	-12	.
COc1cc(-c2nc3ccccc3nc2-c2ccc(O)c(OC)c2)ccc1O	21	4	-8	-14	53*	-9
O=C(C(=O)N1CCC(c2ccccc2)CC1)c1ccc(F)c(F)c1	-2	.	.	.	-4	.
NC(=O)COC(=O)CNC(=O)c1cc(Cl)cc([N+](=O)[O-])c1	6	53*	1	-2	21	-15
CCc1ccc(C2CC(=O)N3CN(c4ccccc4)CSC3=C2C#N)cc1 (stereo unspecified)	4	4	-12	4	2	-17
Nc1nnc(CC(=O)N/N=C/c2ccccc2OCc2ccc(F)cc2)s1	1	8	-17	-10	9	-22
COc1ccc(-n2nc([N+](=O)[O-])c(=NCCc3ccc(C)cc3)n2O)cc1	1	34	-22	-10	-16	-41
c1ccc(-c2nc(NCc3cccnc3)c3oc4ccccc4c3n2)cc1	9	68*	-24	-7	12	22
O=C(O)c1ccccc1C(=O)Nc1ccc(-n2ccc(C(F)(F)F)n2)cc1	16	12	-14	-14	-8	3
Cc1cc(C)cc(Cn2c3ccc(NC(=O)NCCc4cccs4)cc3c(=O)n2C)c1	42*	.	.	.	59*	.
O=[N+]([O-])c1ccc(Nc2ccccn2)c([N+](=O)[O-])c1	0	36*	-2	-8	-6	-13
NS(=O)(=O)c1ccc(CCNC(=O)CSc2ccc(Cl)cc2)cc1	0	5	35*	-6	19	40
CCOC1=C2CN(S(=O)(=O)c3ccc(C)cc3)[C@H](c3cccc(Cl)c3)C[C@@H]2N(S(=O)(=O)c2ccccc2[N+](=O)[O-])[C@H](c2ccccc2)C1	0	.	.	.	-17	.
